Experimental data from ChEMBL document CHEMBL4138145, “Cyclic Cystine-Bridged Peptides from the Marine Sponge Clathria basilana Induce Apoptosis in Tumor Cells and Depolarize the Bacterial Cytoplasmic Membrane” (J Nat Prod, 2017).
Active and inactive are the calls of the source. The calls are words filed in the database; no cut-off is given here. Where a SMILES comes first, the peptide text is derived from it. Bridges are numbered along the chain shown (N, C = ends). [ ]: non-standard residue; d: D form. The star is where a group is joined. Ileψ(thiazoline)Cys = CC[C@H](C)[C@H](N)C1=N[C@H](C(=O)*)CS1; pGlu = O=C1CC[C@@H](C(=O)O)N1; dOrn = NCCC[C@@H](N)C(=O)O; X2 = C(=C\c1ccccc1)/N*; X4 = C(=C/c1ccccc1)/N*

Columns and labels:
[1] = test system: Mycobacterium tuberculosis; experiment: Antimicrobial activity against Mycobacterium tuberculosis H37Rv up to 100 uM after 5 days by resazurin dye based assay; format: functional, organism-based
In short: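 M. tuberculosis H37Rv was grown aerobically at 37 °C in Middlebrook 7H9 with ADS enrichment, 0.5% glycerol and 0.05% tyloxapol, then precultured to log phase (OD600 0.5−1). Cells were seeded at 1 × 10^5 per well on 2-fold dilutions over 100−0.78 μM and held 5 days at 37 °C. Resazurin was added for 16 h at ambient temperature, then cells were formalin-fixed and fluorescence read (ex 540, em 590 nm). Growth is relative to rifampicin (0%) and DMSO (100%).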

[2] = test system: A2780; experiment: Cytotoxicity against human A2780 cells assessed as reduction in cell viability up to 10 uM after 72 hrs by MTT assay; format: functional, cell-based
In short: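 A2780 ovarian carcinoma cells were grown in RPMI-1640 with 10% FBS, penicillin and streptomycin, about 9000 cells/well, preincubated overnight. Increasing compound concentrations were applied for 72 h, then MTT was added. Absorbance read at 544 nm minus the 690 nm reference.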

[3] = test system: Ramos; experiment: Cytotoxicity against human Ramos cells assessed as reduction in cell viability up to 10 uM after 24 hrs by MTT assay; format: functional, cell-based
In short: (§1)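 Suspension cells at 5 × 10^5 cells/mL, exposed 24 h to varying compound concentrations; 0.1% v/v DMSO as negative control. MTT added to 1 mg/mL final for 60 min, cells pelleted, formazan extracted in DMSO for 25 min at rt, A570 read with 650 nm reference. Viability relative to DMSO set at 100%; IC50 from fitted curves.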

[4] = organism: Homo sapiens; experiment: Cytotoxicity against human Jurkat 16 cells assessed as reduction in cell viability up to 10 uM after 24 hrs by MTT assay; format: functional, cell-based; in short: as §1
[5] = test system: NOMO-1; experiment: Cytotoxicity against human NOMO1 cells assessed as reduction in cell viability up to 10 uM after 24 hrs by MTT assay; format: functional, cell-based; in short: as §1
[6] = test system: HL-60; experiment: Cytotoxicity against human HL60 cells assessed as reduction in cell viability up to 10 uM after 24 hrs by MTT assay; format: functional, cell-based; in short: as §1
[7] = test system: Klebsiella pneumoniae; experiment: Antimicrobial activity against Klebsiella pneumoniae after 16 to 20 hrs by broth micro dilution method; format: functional, organism-based
In short: (§2)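 Broth microdilution per CLSI in cation-adjusted Mueller-Hinton broth. Inoculum made by direct colony suspension, 5 × 10^5 CFU/mL final, added to serial 2-fold compound dilutions. Plates kept 16–20 h at 37 °C in ambient air. MIC is the lowest concentration with no visible growth. Strains are ATCC CLSI quality-control strains; A. baumannii 09987 is a Bonn clinical isolate.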

[8] = test system: Klebsiella aerogenes; experiment: Antimicrobial activity against Enterobacter aerogenes after 16 to 20 hrs by broth micro dilution method; format: functional, organism-based; in short: as §2
[9] = test system: Escherichia coli; experiment: Antimicrobial activity against Escherichia coli after 16 to 20 hrs by broth micro dilution method; format: functional, organism-based; in short: as §2
[10] = test system: Pseudomonas aeruginosa; experiment: Antimicrobial activity against Pseudomonas aeruginosa after 16 to 20 hrs by broth micro dilution method; format: functional, organism-based; in short: as §2
[11] = test system: Acinetobacter baumannii; experiment: Antimicrobial activity against Acinetobacter baumannii isolate 09987 after 16 to 20 hrs by broth micro dilution method; format: functional, organism-based; in short: as §2
[12] = test system: Bacillus subtilis; experiment: Induction of cell envelope stress in Bacillus subtilis isolate 1S34 assessed as increase in liaI promoter activity at 10 ug after 14 to 18 hrs by beta-galactosidase reporter gene assay; format: functional, organism-based
In short: (§3)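 Agar-based β-galactosidase promoter-reporter assay. B. subtilis 1S34 grown to stationary phase in LB with spectinomycin 50 μg/mL, then set at 3 × 10^7 CFU/mL in LB soft agar (0.7%) containing X-Gal 150 μg/mL. Test compounds spotted at 20 nmol; reference antibiotics given on paper discs (5–30 μg). Plates read for promoter induction after 14–18 h at 30 °C.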

[13] = test system: Bacillus subtilis; experiment: Induction of cell envelope stress in Bacillus subtilis isolate 1S34 assessed as increase in ypuA promoter activity at 10 ug after 14 to 18 hrs by beta-galactosidase reporter gene assay; format: functional, organism-based; in short: as §3
[14] = test system: Bacillus subtilis; experiment: Induction of DNA damage in Bacillus subtilis isolate 1S34 assessed as increase in yorB promoter activity at 10 ug after 14 to 18 hrs by beta-galactosidase reporter gene assay; format: functional, organism-based; in short: as §3
[15] = test system: Bacillus subtilis; experiment: Induction of RNA damage in Bacillus subtilis isolate 1S34 assessed as increase in helD promoter activity at 10 ug after 14 to 18 hrs by beta-galactosidase reporter gene assay; format: functional, organism-based; in short: as §3
[16] = test system: Bacillus subtilis; experiment: Induction of translation arrest in Bacillus subtilis isolate 1S34 assessed as increase in bmrC promoter activity at 10 ug after 14 to 18 hrs by beta-galactosidase reporter gene assay; format: functional, organism-based

Compound	Activity [1]	Activity [2]	Activity [3]	Activity [4]	Activity [5]	Activity [6]	Activity [7]	Activity [8]	Activity [9]	Activity [10]	Activity [11]	Activity [12]	Activity [13]	Activity [14]	Activity [15]	Activity [16]
CC(C)[C@H](N)C(=O)N/C=C/c1ccccc1	inactive	inactive	inactive	inactive	inactive	inactive	inactive	inactive	inactive	inactive	inactive	–	–	–	–	–
O=C(N[C@H](CO)[C@H](O)c1ccc([N+](=O)[O-])cc1)C(Cl)Cl	–	–	–	–	–	–	–	–	–	–	–	Active	Active	Active	Active	Active
CC(C)C[C@@H]1NC(=O)[C@@H]2CCCN2C(=O)[C@@H]2CCCN2C(=O)[C@@H](NC(=O)[C@@H]2CCC(=O)N2)CSSC[C@@H](C(=O)N2CCC[C@H]2C(N)=O)NC1=O ([pGlu]CPPLCP-NH2; disulfide 2-6)	inactive	inactive	inactive	inactive	inactive	inactive	inactive	inactive	inactive	inactive	inactive	–	–	–	–	–
CC[C@H](C)[C@H](NC(=O)[C@@H]1CCC(=O)N1)C(=O)N[C@@H](CC(C)C)C(=O)N[C@H]1CSSC[C@@H](C(=O)N/C=C/c2ccccc2)NC(=O)[C@H](Cc2ccccc2)NC(=O)[C@@H]2CCCN2C(=O)[C@@H]2CCCN2C1=O ([pGlu]ILCPPFC-X2; disulfide 4-8)	inactive	inactive	inactive	inactive	inactive	inactive	inactive	inactive	inactive	inactive	inactive	–	–	–	–	–
CC[C@H](C)[C@H](NC(=O)[C@@H]1CCC(=O)N1)C(=O)N[C@@H](CC(C)C)C(=O)N[C@H]1CSSC[C@@H](C(=O)N/C=C\c2ccccc2)NC(=O)[C@H](Cc2ccccc2)NC(=O)[C@@H]2CCCN2C(=O)[C@@H]2CCCN2C1=O ([pGlu]ILCPPFC-X4; disulfide 4-8)	–	inactive	inactive	inactive	inactive	inactive	–	–	–	–	–	–	–	–	–	–
CC[C@H](C)[C@H](N)C1=N[C@H](C(=O)N[C@@H](CC(C)C)C(=O)N[C@H](CCC(=O)O)C(=O)N[C@H](C(=O)N[C@H]2CCCCNC(=O)[C@H](CC(N)=O)NC(=O)[C@@H](CC(=O)O)NC(=O)[C@H](Cc3cnc[nH]3)NC(=O)[C@@H](Cc3ccccc3)NC(=O)[C@H]([C@@H](C)CC)NC(=O)[C@@H](CCCN)NC2=O)[C@@H](C)CC)CS1 ({Ileψ(thiazoline)Cys}-L[dE]IK[dOrn]I[dF]H[dD]N; lactam 4-C)	–	–	–	–	–	–	–	–	–	–	–	Active	Active	Active	Active	Active
